Results of several laboratories.
Each line is one published result; the experiments were not run side by side.
SIRT6: NAD-dependent protein deacylase sirtuin-6 (SIRT6, Homo sapiens, UniProt Q8N6T7)
TNNI3K: Serine/threonine-protein kinase TNNI3K (TNNI3K, Homo sapiens, UniProt Q59H18)
PBK: Lymphokine-activated killer T-cell-originated protein kinase (PBK, Homo sapiens, UniProt Q96KB5)
VRK1: Serine/threonine-protein kinase VRK1 (VRK1, Homo sapiens, UniProt Q99986)

SMILES | target | observed | mode | technique | concentration | endpoint | result
Nc1nonc1-n1cc(C(=O)N/N=C/c2cccnc2)nn1 | SIRT6 | enzyme activity | inhibitor | fluorescence | 100 µM | remaining activity | 26%
Cc1ccc(C(=O)Nc2ccc(CN3CCN(C)CC3)c(C(F)(F)F)c2)cc1C#Cc1cnc2cccnn12 | TNNI3K | cell-free assay |  |  | 23.5 nM | remaining signal | 50%
Nc1nonc1-n1cc(C(=O)N/N=C/c2ccc([N+](=O)[O-])cc2)nn1 | SIRT6 | enzyme activity | inhibitor | fluorescence | 100 µM | remaining activity | 24.8%
NS(=O)(=O)c1ccc(C(=O)NOCc2ccccc2)cc1 | SIRT6 | enzyme activity | inhibitor | fluorescence | 100 µM | inhibition | 47.4%
C[S+]([O-])c1ccc(-c2nc(-c3ccncc3)c(-c3ccc(F)cc3)[nH]2)cc1 (stereo not drawn) | Bromodomain-containing protein 7 (BRD7, Homo sapiens, UniProt Q9NPI1) | thermal stability |  | DSF | 10 µM | ΔTm | 0.34 °C
COC(=O)c1ccc(O)c(/C=N/NC(=O)c2cn(-c3nonc3N)nn2)c1 | SIRT6 | enzyme activity | inhibitor | fluorescence | 100 µM | remaining activity | 99.6%
CN1CCC2(CC1)NC(=O)c1c(c3ccc(Cl)c(Cl)c3n1C)C2C#N (racemic) | PBK | thermal stability |  | DSF | 10 µM | ΔTm | -0.2 °C
Nc1nonc1-n1cc(C(=O)N/N=C/c2ccc(O)c(O)c2O)nn1 | SIRT6 | enzyme activity | inhibitor | fluorescence | 100 µM | remaining activity | 51.3%
Cn1c2c(c3ccc(Cl)c(Cl)c31)C(C#N)C1(CCNCC1)NC2=O (racemic) | PBK | thermal stability |  | DSF | 10 µM | ΔTm | -0.9 °C
CNC(=O)c1ccc(C(=O)NOCc2ccc(C(F)(F)F)cc2)cc1 | SIRT6 | enzyme activity | inhibitor | fluorescence | 100 µM | inhibition | 35.3%
Nc1ncnc2occ(-c3ccc(NC(=O)Nc4cc(C(F)(F)F)ccc4F)cc3)c12 | TNNI3K | cell-free assay |  |  | 20 µM | remaining signal | 1.5%
Cn1c2c(c3ccc(Cl)c(Cl)c31)C(C#N)C(C)(C)NC2=O (stereo not drawn) | PBK | thermal stability |  | DSF | 10 µM | ΔTm | -0.6 °C
CC/C(=N\NC(=O)NCc1cccc(O)c1)c1ccc(O)c(C)c1O | ALK tyrosine kinase receptor (ALK, Homo sapiens, UniProt Q9UM73, G1269A) | enzyme activity | inhibitor |  | 0.1 µM | inhibition | 0.4%
Cn1c2c(c3ccc(Cl)c(Cl)c31)C(C#N)C1(CCCC1)NC2=O (stereo not drawn) | PBK | thermal stability |  | DSF | 10 µM | ΔTm | 0 °C
Nc1nonc1-n1cc(C(=O)N/N=C/c2ccco2)nn1 | SIRT6 | enzyme activity | inhibitor | fluorescence | 100 µM | remaining activity | 40.9%
CCC1(CC)NC(=O)c2c(c3ccc(Cl)c(Cl)c3n2C)C1C#N (stereo not drawn) | VRK1 | thermal stability |  | DSF | 10 µM | ΔTm | 0 °C
NC(=O)c1ccc(C(=O)NOCc2cccc(F)c2)cc1 | SIRT6 | enzyme activity | inhibitor | fluorescence | 100 µM | inhibition | 74.1%
Cc1ccc(C(=O)NCc2ccsc2)cc1C#Cc1cn(C(C)C)c2ncnc(N)c12 | [Pyruvate dehydrogenase (acetyl-transferring)] kinase isozyme 4, mitochondrial (PDK4, Homo sapiens, UniProt Q16654) | enzyme activity | inhibitor |  | 1 µM | activity vs control | 119%
NC(=O)c1ccc(C(=O)NOCc2cccc(Br)c2)cc1 | SIRT6 | enzyme activity | inhibitor | fluorescence | 100 µM | inhibition | 82.3%
Nc1nonc1-n1cc(C(=O)N/N=C/c2ccc(F)cc2)nn1 | SIRT6 | enzyme activity | inhibitor | fluorescence | 100 µM | remaining activity | 43%
Cc1cccc(Sc2ccc(CONC(=O)c3ccc(C(N)=O)cc3)cc2C(F)(F)F)c1 | SIRT6 | enzyme activity | inhibitor | fluorescence | 100 µM | inhibition | 100%
Cn1c2c(c3ccc(Cl)c(Cl)c31)C(C#N)C1(CCOCC1)NC2=O (stereo not drawn) | PBK | thermal stability |  | DSF | 10 µM | ΔTm | -0.4 °C
NC(=O)c1ccc(C(=O)NOCc2ccc(Sc3ccc(N)cc3)c(C(F)(F)F)c2)cc1 | SIRT6 | enzyme activity | inhibitor | fluorescence | 100 µM | inhibition | 97.3%
O=C(Nc1ccc(S(=O)(=O)N2CCC(Cl)CC2)cc1)c1ccc([N+](=O)[O-])o1 | Voltage-dependent L-type calcium channel subunit alpha-1C (Cacna1c, Rattus norvegicus, UniProt P22002) | cell-free assay |  |  | 10 µM | inhibition | 6%
Nc1nonc1-n1cc(C(=O)N/N=C/c2cccc(O)c2O)nn1 | SIRT6 | enzyme activity | inhibitor | fluorescence | 100 µM | remaining activity | 27.2%
CC1(C)NC(=O)c2[nH]c3c(Cl)c(Cl)ccc3c2C1C#N (stereo not drawn) | VRK1 | thermal stability |  | DSF | 10 µM | ΔTm | 0.2 °C
NC(=O)c1ccc(C(=O)NOCc2ccc3nccnc3c2)cc1 | SIRT6 | enzyme activity | inhibitor | fluorescence | 100 µM | inhibition | 61.4%
CCN1CCC2(CC1)NC(=O)c1c(c3ccc(Cl)c(Cl)c3n1C)C2C#N (racemic) | VRK1 | thermal stability |  | DSF | 10 µM | ΔTm | -0.4 °C
NC(=O)c1ccc(C(=O)NOCc2ccc(C(F)(F)F)cc2)cc1 | SIRT6 | enzyme activity | inhibitor | fluorescence | 100 µM | inhibition | 87%
Nc1nonc1-n1cc(C(=O)N/N=C/c2ccc([N+](=O)[O-])cc2O)nn1 | SIRT6 | enzyme activity | inhibitor | fluorescence | 100 µM | remaining activity | 20.6%
